Source: ChEMBL document CHEMBL1629690, “Development of hexadecyloxypropyl tenofovir (CMX157) for treatment of infection caused by wild-type and nucleoside/nucleotide-resistant HIV” (Antimicrob Agents Chemother, 2010)

Legend:
[1] = test system: Human immunodeficiency virus 1; assay: Antiviral activity against HIV1 isolate 071 harboring reverse transcriptase 65R/S68N/184V mutant gene by phenosense assay; format: functional, organism-based; conditions: Human immunodeficiency virus 1, isolate 071
Summary of the method: (§1)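 Recombinant-virus PhenoSense HIV assay run on a panel of 30 NRTI-resistant HIV-1 mutants and two wild-type viruses. Each virus is tested across increasing drug concentrations to give an inhibition curve and EC50. Fold change is the test recombinant EC50 divided by the EC50 of the drug-sensitive wild-type reference virus.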

[2] = test system: Human immunodeficiency virus 1; assay: Antiviral activity against HIV1 8415-2 harboring reverse transcriptase 65R/184V mutant gene infected in human PBMC by ELISA; format: functional, organism-based; conditions: Human immunodeficiency virus 1, 8415-2
Summary of the method: (§2)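 Fresh PBMCs pooled from at least two HIV- and HBV-seronegative donors, stimulated with PHA 4 μg/ml for 48–72 h and kept in rhIL-2 20 U/ml. Seeded at 5 × 10^4 cells/well and infected with RT-mutant HIV-1 clones at MOI ~0.1. Nine compound concentrations, triplicate wells, 7-day incubation. EC50 reported as mean ± SD of one to three independent experiments.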

[3] = test system: Human immunodeficiency virus 1; assay: Antiviral activity against HIV1 isolate 215 harboring reverse transcriptase D67N/K70E mutant gene by phenosense assay; format: functional, organism-based; conditions: Human immunodeficiency virus 1, isolate 215
Summary of the method: (§3)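 PhenoSense HIV recombinant virus assay: patient-derived HIV-1 with major NRTI resistance mutations tested against increasing drug concentrations to give inhibition curves. EC50 is the concentration giving 50% inhibition. Fold change is the test recombinant EC50 divided by the EC50 of a drug-sensitive wild-type reference virus. Panel of 30 NRTI-resistant isolates plus two wild-type viruses.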

[4] = test system: Human immunodeficiency virus 1; assay: Antiviral activity against HIV1 isolate 056 expressing wild type reverse transcriptase gene by phenosense assay; format: functional, organism-based; conditions: Human immunodeficiency virus 1, isolate 056
Summary of the method: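 In the PhenoSense recombinant virus assay, virus was tested against increasing drug concentrations. EC50 came from the inhibition curve and was compared with a drug-sensitive reference virus.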

[5] = test system: Human immunodeficiency virus 1; assay: Antiviral activity against HIV1 isolate 211 harboring reverse transcriptase D67N/K70R/T215F/K219E/M184V mutant gene by phenosense assay relative to wild type; format: functional; summary of the method: as §3
[6] = test system: Human immunodeficiency virus 1; assay: Antiviral activity against HIV1 isolate 071 harboring reverse transcriptase 65R/S68N/184V mutant gene by phenosense assay relative to wild type; format: functional; summary of the method: as §1
[7] = test system: Human immunodeficiency virus 1; assay: Antiviral activity against HIV1 isolate 061 harboring reverse transcriptase M41L/D67N/K70R/M184V/L210W/T215Y/K219E mutant gene by phenosense assay; format: functional, organism-based; conditions: Human immunodeficiency virus 1, isolate 061; summary of the method: as §1
[8] = test system: Human immunodeficiency virus 1; assay: Antiviral activity against HIV1 isolate 058 harboring reverse transcriptase M41L/D67N/K70R/L210W/T215F/K219Q mutant gene by phenosense assay; format: functional, organism-based; conditions: Human immunodeficiency virus 1, isolate 058; summary of the method: as §1
[9] = test system: Human immunodeficiency virus 1; assay: Antiviral activity against HIV1 isolate 060 harboring reverse transcriptase M41L/D67N/K70R/L210W/T215Y/K219E mutant gene by phenosense assay; format: functional, organism-based; conditions: Human immunodeficiency virus 1, isolate 060; summary of the method: as §1
[10] = test system: Human immunodeficiency virus 1; assay: Antiviral activity against HIV1 isolate 153 harboring reverse transcriptase L74V mutant gene by phenosense assay; format: functional, organism-based; conditions: Human immunodeficiency virus 1, isolate 153; summary of the method: as §1
[11] = test system: Human immunodeficiency virus 1; assay: Antiviral activity against HIV1 isolate 070 harboring reverse transcriptase 65R/S68G mutant gene by phenosense assay; format: functional, organism-based; conditions: Human immunodeficiency virus 1, isolate 070; summary of the method: as §1
[12] = test system: Human immunodeficiency virus 1; assay: Antiviral activity against HIV1 isolate 070 harboring reverse transcriptase 65R/S68G mutant gene by phenosense assay relative to wild type; format: functional; summary of the method: as §1
[13] = test system: Human immunodeficiency virus 1; assay: Antiviral activity against HIV1 isolate 060 harboring reverse transcriptase M41L/D67N/K70R/L210W/T215Y/K219E mutant gene by phenosense assay relative to wild type; format: functional; summary of the method: as §1
[14] = test system: Human immunodeficiency virus 1; assay: Antiviral activity against HIV1 isolate 188 harboring reverse transcriptase T215Y/M184V mutant gene by phenosense assay; format: functional, organism-based; conditions: Human immunodeficiency virus 1, isolate 188; summary of the method: as §1
[15] = test system: Human immunodeficiency virus 1; assay: Antiviral activity against HIV1 isolate 217 harboring reverse transcriptase D67N/K70E/M184V mutant gene by phenosense assay relative to wild type; format: functional; summary of the method: as §3
[16] = test system: Human immunodeficiency virus 1; assay: Antiviral activity against HIV1 isolate 192 harboring reverse transcriptase M41L/T215Y mutant gene by phenosense assay relative to wild type; format: functional; summary of the method: as §1
[17] = test system: Human immunodeficiency virus 1; assay: Antiviral activity against HIV1 isolate 160 harboring reverse transcriptase S68G/V75(I/T)/F77L/Y115F/F116Y /Q151M mutant gene by phenosense assay; format: functional, organism-based; conditions: Human immunodeficiency virus 1, isolate 160; summary of the method: as §1
[18] = test system: Human immunodeficiency virus 1; assay: Antiviral activity against HIV1 isolate 180 harboring reverse transcriptase K65R mutant gene obtained as site-directed mutant of NL4-3 by phenosense assay relative to wild type; format: functional; summary of the method: as §1
[19] = test system: Human immunodeficiency virus 1; assay: Antiviral activity against HIV1 isolate 174 harboring reverse transcriptase M184V mutant gene obtained as site-directed mutant of NL4-3 by phenosense assay; format: functional, organism-based; conditions: Human immunodeficiency virus 1, isolate 174; summary of the method: as §1
[20] = test system: Human immunodeficiency virus 1; assay: Antiviral activity against HIV1 52534-2 harboring reverse transcriptase 41L//74V/210W/215Y/184V/69SSS mutant gene infected in human PBMC by ELISA; format: functional, organism-based; conditions: Human immunodeficiency virus 1, 52534-2; summary of the method: as §2
[21] = test system: Human immunodeficiency virus 1; assay: Antiviral activity against HIV1 isolate 162 harboring reverse transcriptase A62V/V75I/F77L/Y115F/F116Y/Q151M/M184V mutant gene by phenosense assay; format: functional, organism-based; conditions: Human immunodeficiency virus 1, isolate 162; summary of the method: as §1
[22] = test system: Human immunodeficiency virus 1; assay: Antiviral activity against HIV1 isolate 157 harboring reverse transcriptase L74V/M184V mutant gene by phenosense assay relative to wild type; format: functional; summary of the method: as §1
[23] = test system: Human immunodeficiency virus 1; assay: Antiviral activity against HIV1 isolate 192 harboring reverse transcriptase M41L/T215Y mutant gene by phenosense assay; format: functional, organism-based; conditions: Human immunodeficiency virus 1, isolate 192; summary of the method: as §1
[24] = test system: Human immunodeficiency virus 1; assay: Antiviral activity against HIV1 isolate 061 harboring reverse transcriptase M41L/D67N/K70R/M184V/L210W/T215Y/K219E mutant gene by phenosense assay relative to wild type; format: functional; summary of the method: as §1
[25] = test system: Human immunodeficiency virus 1; assay: Antiviral activity against HIV1 isolate 157 harboring reverse transcriptase L74V/M184V mutant gene by phenosense assay; format: functional, organism-based; conditions: Human immunodeficiency virus 1, isolate 157; summary of the method: as §1
[26] = test system: Human immunodeficiency virus 1; assay: Antiviral activity against HIV1 isolate 067 harboring reverse transcriptase A62V/D67G/T69SVG/V75I/T215I mutant gene by phenosense assay; format: functional, organism-based; conditions: Human immunodeficiency virus 1, isolate 067; summary of the method: as §1
[27] = test system: Human immunodeficiency virus 1; assay: Antiviral activity against HIV1 4755-5 harboring reverse transcriptase 41L/44D/67N/69D/118I/210W/215Y/184V mutant gene infected in human PBMC by ELISA; format: functional, organism-based; conditions: Human immunodeficiency virus 1, 4755-5; summary of the method: as §2
[28] = test system: Human immunodeficiency virus 1; assay: Antiviral activity against HIV1 isolate 067 harboring reverse transcriptase A62V/D67G/T69SVG/V75I/T215I mutant gene by phenosense assay relative to wild type; format: functional; summary of the method: as §1
[29] = test system: Human immunodeficiency virus 1; assay: Antiviral activity against HIV1 isolate 212 harboring reverse transcriptase L210W/T215Y mutant gene by phenosense assay; format: functional, organism-based; conditions: Human immunodeficiency virus 1, isolate 212; summary of the method: as §3
[30] = test system: Human immunodeficiency virus 1; assay: Antiviral activity against HIV1 isolate 200 harboring reverse transcriptase M41L/L210W/T215Y mutant gene by phenosense assay relative to wild type; format: functional; summary of the method: as §1

SMILES	EC50 [1]	EC50 [2]	EC50 [3]	fold change (FC) [5]	fold change (FC) [6]	EC50 [7]	EC50 [8]	EC50 [9]	EC50 [10]	EC50 [11]	fold change (FC) [12]	fold change (FC) [13]	EC50 [14]	fold change (FC) [15]	fold change (FC) [16]	EC50 [17]	fold change (FC) [18]	EC50 [19]	EC50 [20]	EC50 [21]	also measured
CCCCCCCCCCCCCCCCOCCCOP(=O)(O)CO[C@H](C)Cn1cnc2c(N)ncnc21 [TENOFOVIR EXALIDEX]	2.7 nM	1.8 nM	2.1 nM	1	1.5	6.1 nM	8.5 nM	9.6 nM	1.2 nM	3.6 nM	1.9	3.3	1.7 nM	0.78	2.1	3.7 nM	2.6	1.2 nM	9 nM	3.1 nM	EC50 [4]: 1.7 nM; fold change (FC) [22]: 0.36; EC50 [23]: 3.9 nM; fold change (FC) [24]: 2.1; EC50 [25]: 0.66 nM; EC50 [26]: 57 nM; EC50 [27]: 3.1 nM; fold change (FC) [28]: 31; EC50 [29]: 2.8 nM; fold change (FC) [30]: 3.2
C[C@H](Cn1cnc2c(N)ncnc21)OCP(=O)(O)O [TENOFOVIR ANHYDROUS]	940 nM	1000 nM	740 nM	0.91	1.2	2000 nM	2700 nM	3600 nM	480 nM	1300 nM	1.7	4	620 nM	0.64	1.8	1700 nM	2	410 nM	> 6500 nM	1100 nM	EC50 [4]: 610 nM; fold change (FC) [22]: 0.29; EC50 [23]: 1400 nM; fold change (FC) [24]: 2.2; EC50 [25]: 230 nM; EC50 [26]: 17000 nM; EC50 [27]: 5400 nM; fold change (FC) [28]: 22; EC50 [29]: 1000 nM; fold change (FC) [30]: 2.8
Cc1cn([C@H]2C[C@H](N=[N+]=[N-])[C@@H](CO)O2)c(=O)[nH]c1=O [ZIDOVUDINE]	11 nM	1.8 nM	6 nM	7	0.41	2200 nM	9600 nM	16000 nM	11 nM	12 nM	0.44	400	71 nM	0.15	20	2500 nM	0.51	9 nM	350 nM	4200 nM	fold change (FC) [22]: 0.22; EC50 [23]: 560 nM; fold change (FC) [24]: 58; EC50 [25]: 6 nM; EC50 [26]: > 25000 nM; EC50 [27]: 100 nM; fold change (FC) [28]: >920; EC50 [29]: 210 nM; fold change (FC) [30]: 100
